Experimental data from ChEMBL document CHEMBL4350998, “Design, synthesis, and structure-activity relationship studies of l-amino alcohol derivatives as broad-spectrum antifungal agents” (Eur J Med Chem, 2019).
Values after ≈ are worked out from the molar mass of the structure shown.

Assays:
[1] = system: Candida tropicalis; test: Antifungal activity against Candida tropicalis CGMCC 2.3739 assessed as inhibition of visible microbial growth by NCCLS protocol based method; assay type: functional
In short: (§1)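 Compounds dissolved in DMSO and serially diluted into growth medium. MIC was read as the lowest concentration that inhibited visible fungal growth.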

[2] = system: Candida albicans; test: Antifungal activity against Candida albicans ATCC SC5314 assessed as inhibition of visible microbial growth by NCCLS protocol based method; assay type: functional; in short: as §1
[3] = system: Candida albicans; test: Antifungal activity against Candida albicans SC5314; assay type: functional
[4] = system: Cryptococcus neoformans; test: Antifungal activity against Cryptococcus neoformans CGMCC 2.3161 assessed as inhibition of visible microbial growth by NCCLS protocol based method; assay type: functional; in short: as §1
[5] = system: Aspergillus fumigatus; test: Antifungal activity against Aspergillus fumigatus CGMCC 3.7795 assessed as inhibition of visible microbial growth by NCCLS protocol based method; assay type: functional; in short: as §1
[6] = system: Candida albicans; test: Antifungal activity against Candida albicans CPCC 400523 assessed as inhibition of visible microbial growth by NCCLS protocol based method; assay type: functional
[7] = Stability in human plasma assessed as parent compound remaining at 100 uM after 120 mins LC/MS/MS analysis relative to control; assay type: ADME, cell-free; details: read-out: Stability
In short: (§2)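 Thawed human plasma was cleared at 4000 rpm and spiked from a 100 μM dosing solution to a final 2 μM, in duplicate, at 37 °C. Propantheline served as positive control. Sampling at 0, 10, 30, 60 and 120 min into ACN/MeOH stop solution with tolbutamide and labetalol internal standards. After centrifugation, supernatant was diluted with water and run by LC/MS/MS. % remaining was taken from the analyte/IS peak-area ratio, with no standard curve.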

[8] = Cytotoxicity in human A549 cells assessed as reduction in cell viability at 10 uM/L incubated for 24 hrs by MTT assay relative to control; assay type: cell-based; details: read-out: INH
In short: (§3)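 A549 cells were seeded at 3000 cells/well and preincubated for 16 h at 37 °C, 5% CO2. Medium was then replaced with fresh medium holding compound (DMSO stock diluted to final 0.08, 0.4, 2.0, 10 or 50 μM/L). Exposure lasted 24 h at 37 °C, 5% CO2, followed by MTT for 4 h and absorbance at 490 nm. Results are given as % inhibition.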

[9] = molecular target: T1, Lanosterol 14-alpha demethylase (Candida albicans (strain SC5314 / ATCC MYA-2876) (Yeast), UniProt P10613); test: Inhibition of CYP51 in Candida albicans ATCC SC5314 assessed as obtusifoliol level at 0.13 ug/ml incubated for 16 hrs by GC/MS analysis (reference value: 0%); parameters: scale not given: the % may be the effect or the level left; details: candida albicans sc5314, 16 h
T1 sequence (P10613 whole entry): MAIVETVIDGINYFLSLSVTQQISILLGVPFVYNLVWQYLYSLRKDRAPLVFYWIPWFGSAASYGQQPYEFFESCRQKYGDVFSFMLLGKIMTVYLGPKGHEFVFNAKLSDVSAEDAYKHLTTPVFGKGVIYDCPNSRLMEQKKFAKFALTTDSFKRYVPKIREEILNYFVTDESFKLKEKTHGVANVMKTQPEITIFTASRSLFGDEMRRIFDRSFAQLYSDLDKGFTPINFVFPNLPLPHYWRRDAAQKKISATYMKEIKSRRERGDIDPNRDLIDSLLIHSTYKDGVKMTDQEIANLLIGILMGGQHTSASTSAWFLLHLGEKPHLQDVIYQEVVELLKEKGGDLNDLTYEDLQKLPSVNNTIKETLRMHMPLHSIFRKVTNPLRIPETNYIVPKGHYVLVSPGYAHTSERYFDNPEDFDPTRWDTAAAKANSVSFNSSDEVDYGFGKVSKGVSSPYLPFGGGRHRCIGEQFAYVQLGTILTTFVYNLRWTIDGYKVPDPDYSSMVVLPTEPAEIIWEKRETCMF

[10] = molecular target: T1, Lanosterol 14-alpha demethylase; test: Inhibition of CYP51 in Candida albicans ATCC SC5314 assessed as lanosterol level at 0.5 ug/ml incubated for 16 hrs by GC/MS analysis (reference value: 0%); parameters: scale not given: the % may be the effect or the level left; details: candida albicans sc5314, 16 h
[11] = system: Candida albicans; test: Antifungal activity against fluconazole-resistant Candida albicans Strain 17# assessed as inhibition of visible microbial growth by NCCLS protocol based method; assay type: functional
In short: (§4)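 Broth dilution MIC against clinical fluconazole-resistant C. albicans isolates from AIDS patients. Compounds dissolved in DMSO and serially diluted into growth medium. MIC was taken as the lowest concentration that inhibits visible fungal growth. Fluconazole and itraconazole served as positive controls.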

[12] = molecular target: T1, Lanosterol 14-alpha demethylase; test: Inhibition of CYP51 in Candida albicans ATCC SC5314 assessed as eburicol level at 2 ug/ml incubated for 16 hrs by GC/MS analysis (reference value: 0%); parameters: scale not given: the % may be the effect or the level left; details: candida albicans sc5314, 16 h
[13] = molecular target: T1, Lanosterol 14-alpha demethylase; test: Inhibition of CYP51 in Candida albicans ATCC SC5314 assessed as lanosterol level at 0.13 ug/ml incubated for 16 hrs by GC/MS analysis (reference value: 0%); parameters: scale not given: the % may be the effect or the level left; details: candida albicans sc5314, 16 h
[14] = Cytotoxicity in human A549 cells assessed as reduction in cell viability at 50 uM/L incubated for 24 hrs by MTT assay relative to control; assay type: cell-based; details: read-out: INH; in short: as §3
[15] = molecular target: T1, Lanosterol 14-alpha demethylase; test: Inhibition of CYP51 in Candida albicans ATCC SC5314 assessed as lanosterol level at 8 ug/ml incubated for 16 hrs by GC/MS analysis (reference value: 0%); parameters: scale not given: the % may be the effect or the level left; details: candida albicans sc5314, 16 h
[16] = molecular target: T1, Lanosterol 14-alpha demethylase; test: Inhibition of CYP51 in Candida albicans ATCC SC5314 assessed as obtusifoliol level at 2 ug/ml incubated for 16 hrs by GC/MS analysis (reference value: 0%); parameters: scale not given: the % may be the effect or the level left; details: candida albicans sc5314, 16 h
[17] = molecular target: T1, Lanosterol 14-alpha demethylase; test: Inhibition of CYP51 in Candida albicans ATCC SC5314 assessed as ergosterol level at 0.13 ug/ml incubated for 16 hrs by GC/MS analysis (reference value: 100%); parameters: scale not given: the % may be the effect or the level left; details: candida albicans sc5314, 16 h
[18] = molecular target: T1, Lanosterol 14-alpha demethylase; test: Inhibition of CYP51 in Candida albicans ATCC SC5314 assessed as ergosterol level at 8 ug/ml incubated for 16 hrs by GC/MS analysis (reference value: 100%); parameters: scale not given: the % may be the effect or the level left; details: candida albicans sc5314, 16 h
[19] = Cytotoxicity in human A549 cells assessed as reduction in cell viability at 0.08 uM/L incubated for 24 hrs by MTT assay relative to control; assay type: cell-based; details: read-out: INH; in short: as §3
[20] = molecular target: T1, Lanosterol 14-alpha demethylase; test: Inhibition of CYP51 in Candida albicans ATCC SC5314 assessed as eburicol level at 8 ug/ml incubated for 16 hrs by GC/MS analysis (reference value: 0%); parameters: scale not given: the % may be the effect or the level left; details: candida albicans sc5314, 16 h
[21] = molecular target: T1, Lanosterol 14-alpha demethylase; test: Inhibition of CYP51 in Candida albicans ATCC SC5314 assessed as lanosterol level at 2 ug/ml incubated for 16 hrs by GC/MS analysis (reference value: 0%); parameters: scale not given: the % may be the effect or the level left; details: candida albicans sc5314, 16 h
[22] = Stability in human plasma assessed as parent compound remaining at 100 uM after 60 mins LC/MS/MS analysis relative to control; assay type: ADME, cell-free; details: read-out: Stability; in short: as §2
[23] = Cytotoxicity in human A549 cells assessed as reduction in cell viability at 0.40 uM/L incubated for 24 hrs by MTT assay relative to control; assay type: cell-based; details: read-out: INH; in short: as §3
[24] = molecular target: T1, Lanosterol 14-alpha demethylase; test: Inhibition of CYP51 in Candida albicans ATCC SC5314 assessed as ergosterol level at 0.5 ug/ml incubated for 16 hrs by GC/MS analysis (reference value: 100%); parameters: scale not given: the % may be the effect or the level left; details: candida albicans sc5314, 16 h
[25] = molecular target: T1, Lanosterol 14-alpha demethylase; test: Inhibition of CYP51 in Candida albicans ATCC SC5314 assessed as obtusifoliol level at 0.5 ug/ml incubated for 16 hrs by GC/MS analysis (reference value: 0%); parameters: scale not given: the % may be the effect or the level left; details: candida albicans sc5314, 16 h
[26] = molecular target: T1, Lanosterol 14-alpha demethylase; test: Inhibition of CYP51 in Candida albicans ATCC SC5314 assessed as obtusifoliol level at 8 ug/ml incubated for 16 hrs by GC/MS analysis (reference value: 0%); parameters: scale not given: the % may be the effect or the level left; details: candida albicans sc5314, 16 h
[27] = molecular target: T1, Lanosterol 14-alpha demethylase; test: Inhibition of CYP51 in Candida albicans ATCC SC5314 assessed as ergosterol level at 2 ug/ml incubated for 16 hrs by GC/MS analysis (reference value: 100%); parameters: scale not given: the % may be the effect or the level left; details: candida albicans sc5314, 16 h
[28] = system: Candida albicans; test: Antifungal activity against fluconazole-resistant Candida albicans Strain CaR assessed as inhibition of visible microbial growth by NCCLS protocol based method; assay type: functional; in short: as §4
[29] = molecular target: T1, Lanosterol 14-alpha demethylase; test: Inhibition of CYP51 in Candida albicans ATCC SC5314 assessed as eburicol level at 0.13 ug/ml incubated for 16 hrs by GC/MS analysis (reference value: 0%); parameters: scale not given: the % may be the effect or the level left; details: candida albicans sc5314, 16 h
[30] = molecular target: T1, Lanosterol 14-alpha demethylase; test: Inhibition of CYP51 in Candida albicans ATCC SC5314 assessed as eburicol level at 0.5 ug/ml incubated for 16 hrs by GC/MS analysis (reference value: 0%); parameters: scale not given: the % may be the effect or the level left; details: candida albicans sc5314, 16 h
[31] = Cytotoxicity in human A549 cells assessed as reduction in cell viability at 2 uM/L incubated for 24 hrs by MTT assay relative to control; assay type: cell-based; details: read-out: INH; in short: as §3
[32] = molecular target: T1, Lanosterol 14-alpha demethylase; test: Inhibition of CYP51 in Candida albicans ATCC SC5314 assessed as change in sterol components incubated for 16 hrs by GC/MS analysis; details: candida albicans sc5314, 16 h

Compound | MIC [1] | MIC [2] | MIC [4] | MIC [5] | MIC [6] | Activity [9] | Activity [10] | MIC [11] | Activity [12] | Activity [13] | Activity [15] | Activity [16] | Activity [17] | Activity [18] | Activity [20] | Activity [21] | Activity [24] | Activity [25] | Activity [26] | Activity [27] | also measured
CC(C)OC(=O)C(Cn1ccnc1)NC(=O)c1ccc(-c2ccccc2)cc1 (stereo not given) | < 0.06 µg/mL | < 0.03 µg/mL | 2 µg/mL | > 64 µg/mL | 0.25 µg/mL | – | – | – | – | – | – | – | – | – | – | – | – | – | – | – | MIC [3]: 0.03 µg/mL (≈ 0.0795 µM)
CC[C@H](C)[C@@H](Cn1ccnc1)NC(=O)c1ccc(-c2ccccc2F)cc1F | < 0.03 µg/mL | < 0.03 µg/mL | 1 µg/mL | 2 µg/mL | 0.06 µg/mL | 0% | 21% | 2 µg/mL | 49.7% | 2% | 23.8% | 23.8% | 98% | 0% | 44.9% | 20% | 36% | 12.2% | 31.3% | 6.5% | remaining at 2 h, 100 µM [7]: 92.6%; cytotoxicity at 24 h, 10 µM [8]: 8.3%; cytotoxicity at 24 h, 50 µM [14]: 13.9%; cytotoxicity at 24 h, 0.08 µM [19]: 5.4%; remaining at 1 h, 100 µM [22]: 114%; cytotoxicity at 24 h, 0.4 µM [23]: 6.6%; MIC [28]: 8 µg/mL; Activity [29]: 0%; Activity [30]: 30.8%; cytotoxicity at 24 h, 2 µM [31]: 7.3%
OC(Cn1cncn1)(Cn1cncn1)c1ccc(F)cc1F [FLUCONAZOLE] | 1 µg/mL | 0.5 µg/mL | 4 µg/mL | > 64 µg/mL | 1 µg/mL | 0% | 9.9% | > 64 µg/mL | 37.1% | 2.3% | 22.9% | 17.7% | 97.7% | 0% | 39.9% | 28% | 90.1% | 0% | 37.2% | 17.2% | Activity [32]: Dose-dependent effect; MIC [28]: > 64 µg/mL; Activity [29]: 0%; Activity [30]: 0%
